According to paper PMC9250355 (Molecular Biology of the Cell, 2022):

B1: GST-Cdc15C1 (residues 600–end) (domain or fragment)
chain: MRRRQSTSVDDEAPVSLSKTSSSTRLNGLGYHSRNTSIASDIDGVPKKSTLGAPPAAHTSAQMQRMSNSFASQTKQVFGEQRTENSARESLRHSRSNMSRSPSPMLSRRSSTLRPSFERSASSLSVRQSDVVSPAPSTRARGQSVSGQQRPSSSMSLYGEYNKSQPQLSMQRSVSPNPLGPNRRSSSVLQSQKSTSSNTSNRNNGGYSGSRPSSEMGHRYGSMSGRSMRQVSQRSTSRARSPEPTNRNSVQSKNVDPRATFTAEGEPILGYVIALYDYQAQIPEEISFQKGDTLMVLRTQEDGWWDGEIINVPNSKRGLFPSNFVQTV

Key:
[1] = system: S. pombe strains (pxl1 wild type and pxl1 mutants); experiment: Serial dilution growth assay in the presence of LatA; assay type: cell-based; conditions: low-dose LatA (0.20 μM), 32°C
Procedure, shortened: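 Strains were grown in liquid YE at 25°C. Three 10-fold serial dilutions starting at 4 × 10^6 cells/ml were spotted on YE agar containing 0.20 µM LatA or DMSO. Plates were incubated at 32°C for 2–5 d, then colonies were imaged by scanner.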

[2] = target: Pxl1 PxxP^6 peptide (residues 177–188), biotin-labeled (S. pombe)

Molecule | sensitivity of pxl1 mutants to LatA [1] | Kd [2]
C/C1=C/C(=O)O[C@@H]2C[C@@H](CC[C@H](C)/C=C\C=C\CC1)O[C@@](O)([C@@H]1CSC(=O)N1)C2 [LatA, latrunculin A] | no evidence of sensitivity | –
B1 | – | 1900 nM
